Results gathered from unrelated publications.
Lines come from different studies, so protocols differ.
Organism: Bacillus subtilis
Effect on: microbial growth

O=C(O)c1ccc(-n2cc(/C=N/Nc3c(F)c(F)cc(F)c3F)c(-c3cccc(F)c3)n2)cc1  MIC (ATCC6623): 12.5 µg/mL
CCCCCCC[P+](/C=C(/c1ccccc1)c1cc(Cl)ccc1O)(CCCCCCC)CCCCCCC  MIC (21 h): 10 µM
Fc1ccccc1NCc1ccc(Oc2ccccn2)cc1  MIC: 1.8 µg/mL
O=C(O)c1ccc(-n2cc(/C=N/Nc3c(F)c(F)c(F)c(F)c3F)c(-c3cccc(F)c3)n2)cc1  MIC (ATCC6623): 6.25 µg/mL
O=C1NC(=S)N/C1=C\c1c2ccccc2c(-c2ccc(N(c3ccccc3)c3ccccc3)cc2)c2ccccc12  MIC (broth dilution; ATCC6633): > 1000 µg/mL
CC1=NN(CNC(=O)c2ccccc2)C(=O)C1=NNn1c(-c2ccccc2)nc2ccccc2c1=O  MIC (broth dilution; 24 h): 51.9 µM
CCCC[P+](/C=C(/c1ccccc1)c1cc(Cl)ccc1O)(CCCC)CCCC  MIC (21 h): 10 µM
O=C(O)c1ccc(-n2cc(/C=N/N(c3ccccc3)c3ccccc3)c(-c3ccc(F)cc3)n2)cc1  MIC (ATCC6623): 1.56 µg/mL
C/C=C(\C)c1cc(OC(=O)c2c(O)c(C)c(O)c(Cl)c2/C(C)=C/C)c(C)c(O)c1C(=O)O  MIC (broth dilution; BS01): 32 µg/mL
O=C(Nc1ccc2c(c1)OC(F)(F)O2)Nc1ccc(Cl)c(C(F)(F)F)c1  MIC (168): 1 µM
CC1=NN(CNc2ccc(Cl)cc2)C(=O)C1=NNn1c(-c2ccccc2)nc2ccccc2c1=O  MIC (broth dilution; 24 h): 103 µM
Clc1ccccc1NCc1ccc(Oc2ccccn2)cc1  MIC: 1.8 µg/mL
CCCCCC[P+](/C=C(/c1ccccc1)c1cc(Cl)ccc1O)(CCCCCC)CCCCCC  MIC (21 h): 2 µM
O=C(O)CN1C(=O)/C(=C/c2ccc(-c3ccc(N(c4ccccc4)c4ccccc4)cc3)c3ccccc23)NC1=S  MIC (broth dilution; ATCC6633): > 1000 µg/mL
Fc1ccc(NCc2ccc(Oc3ccccn3)cc2)cc1  MIC: 1.6 µg/mL
O=C1NC(=S)S/C1=C\c1ccc(-c2ccc(N(c3ccccc3)c3ccccc3)cc2)c2ccccc12  MIC (broth dilution; ATCC6633): 1000 µg/mL
NC[C@H]1O[C@H](O[C@H]2[C@H](O)[C@@H](O[C@H]3O[C@H](CO)[C@@H](O)[C@H](N)[C@H]3O)[C@H](N)C[C@@H]2N)[C@H](N)C[C@@H]1O  MIC (168): 1.2 µg/mL
C[n+]1c(/C=C/c2ccc(O)cc2)cc(/C=C2\Sc3ccccc3N2CCCN2CCOCC2)c2ccccc21.[I-]  MIC (broth dilution; 168): 4 µg/mL
O=C(O)c1ccc(-n2cc(/C=N/Nc3ccc(F)cc3)c(-c3ccc(F)cc3)n2)cc1  MIC (ATCC6623): 25 µg/mL
O=C1NC(=S)S/C1=C\c1c2ccccc2c(-c2ccc(N(c3ccccc3)c3ccccc3)cc2)c2ccccc12  MIC (broth dilution; ATCC6633): > 1000 µg/mL
N#Cc1ccc(N/N=C/c2cn(-c3ccc(C(=O)O)cc3)nc2-c2ccc(F)cc2)cc1  MIC (ATCC6623): 25 µg/mL
CCCC[P+](/C=C(/c1ccccc1)c1cc(Cl)ccc1OC)(CCCC)CCCC  MIC (21 h): 1 µM
CCCCCCCCOC(=O)c1cc(O)c(O)c(O)c1  MIC (broth dilution; ATCC6633): 12.5 to 25 µM
CC1=NN(CNc2ccc(C(=O)O)cc2)C(=O)C1=NNn1c(-c2ccccc2)nc2ccccc2c1=O  MIC (broth dilution; 24 h): 50.5 µM
O=C(O)c1ccc(-n2cc(/C=N/N(Cc3ccccc3)Cc3ccccc3)c(-c3ccc(F)cc3)n2)cc1  MIC (ATCC6623): 6.25 µg/mL
Cc1cccc(NCc2ccc(Oc3ccccn3)cc2)c1  MIC: > 3.1 µg/mL
C[C@@H](O)[C@H]1C(=O)N2C(C(=O)O)=C(S[C@@H]3CN[C@H](C(=O)N(C)C)C3)[C@H](C)[C@H]12  MIC (broth dilution; 24 h): 0.0625 µg/mL
Cc1cc(/C=C2\Sc3ccccc3N2CCCN2CCCCC2)c2ccccc2[n+]1C.[I-]  MIC (broth dilution; 168): 8 µg/mL
Clc1cccc(NCc2ccc(Oc3ccccn3)cc2)c1  MIC: 1.8 µg/mL
CCCCCC/C=C\CCCCCCCCCc1cc(O)cc(O)c1  MIC (broth dilution; 168): > 64 µg/mL
COc1cccc(NCc2ccc(Oc3ccccn3)cc2)c1  MIC: 1.6 µg/mL
C[n+]1c(/C=C/c2c[nH]c3ccccc23)cc(/C=C2\Sc3ccccc3N2CCCN2CCOCC2)c2ccccc21.[I-]  MIC (broth dilution; 168): 8 µg/mL
O=C(O)c1ccc(-n2cc(/C=N/N(Cc3ccccc3)c3ccccc3)c(-c3cccc(F)c3)n2)cc1  MIC (ATCC6623): 1.56 µg/mL
NC[C@H]1O[C@H](O[C@H]2[C@H](O)[C@@H](O[C@H]3O[C@H](CO)[C@@H](O)[C@H](N)[C@H]3O)[C@H](N)C[C@@H]2N)[C@H](O)[C@@H](O)[C@@H]1O  MIC: 2 to 4 µg/mL
CN[C@H](CC(C)C)C(=O)N[C@H]1C(=O)N[C@@H](CC(N)=O)C(=O)N[C@H]2C(=O)N[C@H]3C(=O)N[C@H](C(=O)N[C@H](C(=O)O)c4cc(O)cc(O)c4-c4cc3ccc4O)[C@H](O)c3ccc(c(Cl)c3)Oc3cc2cc(c3O[C@@H]2O[C@H](CO)[C@@H](O)[C@H](O)[C@H]2O[C@H]2C[C@](C)(N)[C@H](O)[C@H](C)O2)Oc2ccc(cc2Cl)[C@H]1O  MIC (broth dilution; BS01): 0.13 µg/mL
CSc1ccc(/C=C/c2cc(/C=C3\Sc4ccccc4N3CCCN3CCCC3)c3ccccc3[n+]2C)cc1.[I-]  MIC (broth dilution; 168): 16 µg/mL
O=C(O)c1cc(O)c(O)c(OC(=O)c2cc(O)c(O)c(O)c2)c1  MIC (broth dilution; ATCC6633): > 200 µM
CCCCC[P+](/C=C(/c1ccccc1)c1cc(Cl)ccc1OC)(CCCCC)CCCCC  MIC (21 h): 2 µM
O=C(O)CN1C(=O)/C(=C/c2ccc(-c3ccc(N(c4ccccc4)c4ccccc4)cc3)cc2)SC1=S  MIC (broth dilution; ATCC6633): 1.95 µg/mL
O=C(O)c1ccc(-n2cc(/C=N/Nc3ccc(Br)cc3)c(-c3cccc(F)c3)n2)cc1  MIC (ATCC6623): 12.5 µg/mL
O=C1NC(=S)N/C1=C\c1ccc(-c2ccc(N(c3ccccc3)c3ccccc3)cc2)c2ccccc12  MIC (broth dilution; ATCC6633): > 1000 µg/mL
C[n+]1c(/C=C/c2ccc(O)cc2)cc(/C=C2\Sc3ccccc3N2CCCN2CCCC2)c2ccccc21.[I-]  MIC (broth dilution; 168): 16 µg/mL
O=C1NC(=S)N/C1=C\c1ccc(-c2ccc(N(c3ccccc3)c3ccccc3)cc2)cc1  MIC (broth dilution; ATCC6633): > 1000 µg/mL
CO[C@H]1/C=C/O[C@@]2(C)Oc3c(C)c(O)c4c(O)c(c(/C=N/N5CCN(C)CC5)c(O)c4c3C2=O)NC(=O)/C(C)=C\C=C\[C@H](C)[C@H](O)[C@@H](C)[C@@H](O)[C@@H](C)[C@H](OC(C)=O)[C@@H]1C  MIC (broth dilution; 168): 4 µg/mL
Brc1ccc(NCc2ccc(Oc3ccccn3)cc2)cc1  MIC: > 3.1 µg/mL
C/C=C(\C)c1cc(OC(=O)c2c(C)c(Cl)c(O)c(Cl)c2O)c(C)c(O)c1C(=O)O  MIC (broth dilution; BS01): 64 µg/mL
